The list is not random: actives were taken first. Their share in the collection is about 1.9%.
STEP inh = inhibitors of human striatal-enriched phosphatase STEP | actives 0.25% (n = 360,000) | P54829 | inhibition, % at 20 µM | recombinant STEP, OMFP fluorogenic substrate, fluorescence;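 active = inhibition at 20 µM, scaled per plate between control wells, above about 37%, limit read from the data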
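Measure: Control-normalized % inhibition with plate pattern correction | Test system: STEP phosphatase, cell-free reaction | Medium: pH 6.0 Bis-Tris with DTT and Tween 20 | Technique: Fluorescence, 480/540 nm | Times: Reaction 20 min, ambient temperature | Doses: Single compound dose of 20 µM, 1% DMSO final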
SUMO1 PPI mod = modulators of human SUMO1-mediated protein-protein interactions; SUMO1 binding to a labelled peptide, TR-FRET, 1 h; inhibition, % at 20 µM; actives 0.33% (n = 360,000); AID 602429; in the data active = inhibition above about 37%
Target sequence (P63165 whole entry, looked up): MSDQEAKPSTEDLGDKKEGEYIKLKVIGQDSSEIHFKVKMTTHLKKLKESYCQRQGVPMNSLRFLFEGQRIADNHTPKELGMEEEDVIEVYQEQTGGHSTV
Scp-1 inhibitor = inhibitors of human Scp-1 phosphatase; actives 0.88% (n = 340,000); Recombinant Scp1, phosphopeptide, malachite green phosphate absorbance; Q9GZU7; AID 493091; inhibition, % at 20 µM;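 active = inhibition above about 50% at 20 µM, limit read from the data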
Target sequence (Q9GZU7 76-261 limits assumed): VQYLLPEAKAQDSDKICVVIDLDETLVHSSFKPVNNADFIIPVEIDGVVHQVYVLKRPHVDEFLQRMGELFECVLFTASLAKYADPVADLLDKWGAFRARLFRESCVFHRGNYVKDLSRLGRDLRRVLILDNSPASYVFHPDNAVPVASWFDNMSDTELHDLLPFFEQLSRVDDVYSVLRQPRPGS
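Assay system: SCP-1 catalytic fragment, aa 76-261 | Buffer or medium: Tris acetate buffer pH 5.5 with MgCl2 and Tween-20 | Compound: One concentration, 20 µM, with 1.0% DMSO | Also added: Phospho 17-mer peptide substrate | Signal: Absorbance at 630 nm | Incubation: 45 min enzyme reaction at room temperature | Measure: % inhibition of SCP-1 phosphate liberation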
FAS-TE inh = blocks the thioesterase domain of human fatty acid synthase; actives 0.67% (n = 360,000); inhibition, % at 15 µM; recombinant FAS-TE, OMFH fluorogenic substrate, fluorescence endpoint;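 active = compounds whose normalised, plate-corrected inhibition of enzyme fluorescence in the single-dose primary screen is 50% or more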
LMPTP inh = LMPTP (human) inhibition; recombinant LMPTP-A, OMFP fluorogenic substrate, fluorescence intensity; inhibition, % at 20 µM; actives 0.22% (n = 360,000);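 active = compounds that cut the enzyme signal by at least half of the control window in the single-dose screen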
Target sequence (P24666 whole entry, looked up): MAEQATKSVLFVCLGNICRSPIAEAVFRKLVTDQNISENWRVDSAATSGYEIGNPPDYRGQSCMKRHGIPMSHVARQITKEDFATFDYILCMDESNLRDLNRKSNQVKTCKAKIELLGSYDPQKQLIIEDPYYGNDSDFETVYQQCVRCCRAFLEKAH
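Material: LMPTP-A; amount: 0.625 nM enzyme; doses: single 20 µM dose; times: reaction 50 min, room temperature, dark; technique: fluorescence intensity of OMFP turnover product; benchmarks: no-enzyme and uninhibited controls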
FAS-TE inh conf = FAS thioesterase (human) inhibition, confirmation; shares compounds with FAS-TE inh; recombinant FAS-TE, OMFH fluorogenic substrate, fluorescence; inhibition, % at 15 µM; actives 45% (n = 2,300); AID 624325;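 active = compounds inhibiting the enzyme by at least 50% at 15 µM in any one of the replicates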
Each line names hits and unclear results; the compound was inactive in the other large screens (follow-up assays come after a bar, where shown).

COc1cc(NC(=S)N2CCC(C(O)(c3ccccc3)c3ccccc3)CC2)cc(OC)c1	FAS-TE inh 53.4 | FAS-TE inh conf inactive
O=[N+]([O-])c1ccc(Oc2cccc(C(F)(F)F)c2)nc1	none
O=[N+]([O-])c1ccc(Cn2cc(-c3cccc(C(F)(F)F)c3)nn2)cc1	FAS-TE inh 54.7 | FAS-TE inh conf inactive
CC(C)(C)NC(=O)c1ccc(COc2ccc(Cl)cc2Cl)o1	FAS-TE inh 65.2 | FAS-TE inh conf inactive
O=C(COc1ccc(C(=O)NCC2CCCO2)cc1)Nc1cccc(C(F)(F)F)c1 (configuration not stated)	none
CCNC(=O)C1(C)CCN(C(=O)c2ccc3c(c2)OCO3)C1 (configuration not stated)	none (no result: Scp-1 inhibitor)
C=CCc1cccc2cc(C(=O)Nc3ccc(F)cc3)c(=O)oc12	none
CCOC(=O)[C@]12CCCC=C1N(CCC1=CCCCC1)C(=O)[C@H](CC(=O)NCc1ccccc1)C2	none (no result: STEP inh, Scp-1 inhibitor, FAS-TE inh)
CCCCCCCCN1CC(Cc2cc3ccccc3c3ccccc23)N(c2ccccc2)c2ccccc2C1=O (configuration not stated)	none (no result: STEP inh, Scp-1 inhibitor, FAS-TE inh)
O=C(NCc1cccc(C(F)(F)F)c1)C1C(=O)Nc2ccccc2C(=O)N1C1CCCC1 (configuration not stated)	none (no result: STEP inh, Scp-1 inhibitor, FAS-TE inh)
N/C(=N\OC(=O)CCC1CCCCC1)c1cccc([N+](=O)[O-])c1	FAS-TE inh 67 | FAS-TE inh conf 66
COc1ccc(CCn2c(=N)c(S(=O)(=O)c3ccc(C)cc3)cc3c(=O)n4ccccc4nc32)cc1	FAS-TE inh 59 | FAS-TE inh conf inactive
C/C(CC(=O)NCc1ccco1)=N\NC(=O)Cc1ccccc1	none
C/C=C/c1ccc(OCC(=O)Nc2ccc(C(N)=O)cc2)c(OC)c1	none
O=S1(=O)CC(N2CC=CC2)CN1Cc1ccc(F)cc1 (configuration not stated)	none (no result: Scp-1 inhibitor)
CCn1c(CSc2ncccn2)nnc1SCC(=O)N1CCc2ccccc21	none
O=c1oc(-c2ccccc2Br)nc2ccccc12	FAS-TE inh 60.6 | FAS-TE inh conf 52.8
COc1ccc(OCC(=O)N2CCN(S(=O)(=O)c3ccc4c(c3)OCCO4)CC2)cc1	none (no result: Scp-1 inhibitor)
O=c1c2ccccc2c(C=Nc2cccc(S(=O)(=O)NC3=NCCCCC3)c2)c(O)n1Cc1ccccc1	FAS-TE inh 65.3 | FAS-TE inh conf inactive
NS(=O)(=O)c1ccc(NC(=O)c2ccc3nccnc3c2)cc1	none
CCOC(=O)CCSCC(=O)Nc1nnc(C)s1	none
COc1ccc(S(=O)(=O)N2CCOCC2)cc1NC(=O)c1ccc(S(=O)(=O)N(C)c2ccccc2OC)cc1	FAS-TE inh 60.9 | FAS-TE inh conf inactive
CCc1ccc(C(O)c2ncc(-c3cccc(C(F)(F)F)c3)[nH]2)cc1 (configuration not stated)	none (no result: Scp-1 inhibitor)
CCOc1cc(/C=C2/C(=O)N(c3ccccc3)N=C2C)ccc1OC(=O)c1ccco1	none
Cc1ccc(S(=O)(=O)C[C@@H]2OC[C@H](C(C)C)N2S(=O)(=O)c2ccc(C)cc2)cc1	none (no result: STEP inh, Scp-1 inhibitor, FAS-TE inh)
COc1ccc2cc(C3CC(c4ccco4)=NN3S(=O)(=O)c3ccccc3)c(Cl)nc2c1 (configuration not stated)	FAS-TE inh 70.6 | FAS-TE inh conf inactive
CC(C)CSc1ncc(-c2cccc(C(F)(F)F)c2)cn1	FAS-TE inh 51.3 | FAS-TE inh conf 49.3
O=[N+]([O-])c1ccc(SNc2ccccc2)c([N+](=O)[O-])c1	FAS-TE inh 57.4 | FAS-TE inh conf 45.4
Cc1ccc(S(=O)(=O)/N=C(\Sc2ccccc2)c2ccccc2)cc1	FAS-TE inh 63.0 | FAS-TE inh conf 51.2
O=C(NCCC(=O)N(CCc1ccccc1)Cc1ccccc1)c1ccc([N+](=O)[O-])cc1	FAS-TE inh 61.2 | FAS-TE inh conf 42.1
CC1(c2nnc(-c3cccc(Cl)c3)o2)CC(c2ccccc2F)=NO1 (configuration not stated)	none
O=S(=O)(/N=C(\Sc1ccccc1)c1ccccc1)c1ccc(Cl)cc1	FAS-TE inh 66.5 | FAS-TE inh conf inactive
COC(=O)C[C@@H]1C=C[C@H](NC(=O)Nc2cc(F)ccc2F)[C@@H](CO)O1	none (no result: STEP inh, Scp-1 inhibitor, FAS-TE inh)
Cc1ccc2c(c1)[C@H]1[C@H](CO2)[C@H](c2ccccc2)[C@]2(C)C(=O)Nc3cc(F)ccc3C(=O)N12	FAS-TE inh 54.0 | FAS-TE inh conf inactive
Cn1ccc(C(=O)NC(=S)N2CCSCC2)n1	none
C[C@]12C(=O)N(c3ccc(C(F)(F)F)cc3)C(=O)N1[C@@H]1c3ccccc3OC[C@@H]1[C@H]2c1ccccc1	FAS-TE inh 59.7 | FAS-TE inh conf inactive
Cc1cc2nc(-c3ccc(SCc4ccccc4C#N)nc3)[nH]c2cc1C	none
C[C@H](NC(=O)C1CCN(S(=O)(=O)c2ccccc2)CC1)C(=O)NCc1ccc(Cl)c(Cl)c1	FAS-TE inh 51.6 | FAS-TE inh conf 45.8
Cc1ccc(C(C(=O)NC2CCCCC2)N(C(=O)CCCC(=O)Nc2ccccn2)c2ccc3c(c2)OCCO3)cc1 (configuration not stated)	FAS-TE inh 52.2 | FAS-TE inh conf inactive
CCOC(=O)c1c(NC(=O)CSc2nnc(-c3c[nH]c4ccccc34)n2CCOC)sc2c1CCCC2	none
C#CCN(C[C@H]1[C@H](OC(=O)NCc2ccccc2F)[C@H](OC(=O)NCc2ccccc2F)C[C@H]2C(=O)N(c3ccccc3)C(=O)[C@@H]12)S(=O)(=O)c1ccc(C)cc1	FAS-TE inh 54 (no result: Scp-1 inhibitor) | FAS-TE inh conf inactive
Cc1ccc(NC(=O)c2cc([N+](=O)[O-])ccc2N2CCOCC2)cc1C	FAS-TE inh 73.9 | FAS-TE inh conf 77.6
CCn1cc(C(=O)O)c(=O)c2cc(F)c(N3CCN(C(=S)Nc4ccccc4OC)CC3)cc21	none
C[C@]12C(=O)N(c3cccc(F)c3)C(=O)N1[C@H]1c3ccccc3OC[C@@H]1[C@H]2c1ccccc1	FAS-TE inh 68.4 | FAS-TE inh conf inactive
N=c1c(S(=O)(=O)c2ccc(Cl)cc2)cc2c(=O)n3ccccc3nc2n1C1CCCC1	FAS-TE inh 65 | FAS-TE inh conf inactive
Cc1ccc(N2C(=O)N3[C@H]4c5ccccc5OC[C@@H]4[C@@H](c4ccccc4)[C@@]3(C)C2=O)cc1	FAS-TE inh 55.3 | FAS-TE inh conf inactive
C[C@]12C(=O)N(c3ccc(Br)cc3)C(=O)N1[C@H]1c3ccccc3OC[C@@H]1[C@H]2c1ccccc1	FAS-TE inh 85.1 | FAS-TE inh conf inactive
O=C(O)COc1ccccc1C(Nc1ccccn1)c1cc(Cl)c2cccnc2c1O (configuration not stated)	FAS-TE inh 53.8 | FAS-TE inh conf 50.9
COc1ccc2cc(C(=O)N(C)CC(=O)Nc3ccccc3Br)ccc2c1	none
Cc1ccccc1NC(=O)Nc1nc(C(N)C2CCCCC2)cs1 (configuration not stated)	none (no result: Scp-1 inhibitor)
